In experiment [1] the test system is Jurkat. Briefly: % of spermine (SPM) in JURKAT cells after 144 hr at 5 uM concentration. It counts as functional, cell-based. The following applies: Homo sapiens. An outline of the steps:
(§1)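 Log-phase JURKAT cells were treated with analogue for 144 h, at 2 μM for tetraamines or 5 μM for triamines. After two ice-cold RPMI-1640 washes, pellets were extracted with 1.2 N HClO4. Results are percent of untreated control, mean ± SD of 2–5 determinations run in triplicate.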

The test system of experiment [2] is Jurkat. Briefly: % of spermidine (SPD) in JURKAT cells after 144 hr at 5 uM concentration. It counts as functional, cell-based. The following applies: Homo sapiens. The essentials:
as §1

Experiment [3] has as its system Jurkat. Nature of the experiment: effect of compound on polyamine biosynthetic enzymes in JURKAT cells using AdoMetDC assay. Type of experiment: functional, Homo sapiens.
The test system of experiment [4] is L1210. Briefly: % of spermidine (SPD) in L1210 cells after 48 hr at 100 uM concentration. It counts as functional, cell-based. The conditions noted are these: Mus musculus.
The test system of experiment [5] is Jurkat. Briefly: effect of compound on polyamine biosynthetic enzymes in JURKAT cells using ODC assay. It counts as functional, Homo sapiens.
Experiment [6] relates to L1210. Nature of the experiment: Effect of compound on polyamine biosynthetic enzymes in L1210 cells using AdoMetDC assay. It counts as functional, Mus musculus.
Experiment [7] has as its system L1210. Briefly: Effect of compound on polyamine biosynthetic enzymes in L1210 cells using ODC assay. It counts as functional, Mus musculus.
The test system of experiment [8] is L1210. Briefly: % of spermine (SPM) in L1210 cells after 48 hr at 100 uM concentration. It counts as functional, cell-based. The conditions noted are these: Mus musculus.
Experiment [9] deals with Jurkat. Briefly: competitive inhibition of [3H]SPD transport in JURKAT cells. Type of experiment: functional, cell-based, Homo sapiens. An outline of the steps: (§2)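 [3H]spermidine uptake rate into JURKAT cells was measured at six spermidine concentrations, without analogue and with analogue at 50, 25 and 10 μM. Lineweaver–Burk plots were used to assign the competitive mode and derive Ki. Values are means of two or three experiments.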

The test system of experiment [10] is Jurkat. Nature of the experiment: % of hypusine (Hpu) in JURKAT cells after 144 hr at 5 uM concentration. It counts as functional, cell-based. The following applies: Homo sapiens. The essentials: (§3)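 JURKAT cells in log-phase growth were exposed to analogue for 144 h, at 2 μM for the tetraamines or 5 μM for the triamines. Cells were washed twice with ice-cold RPMI-1640 and extracted with 1.2 N HClO4. Values are percent of untreated control, mean ± SD of 2–5 determinations, each in triplicate.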

In experiment [11] the test system is L1210. Briefly: Activity of compound measured against L1210 cells. It counts as functional, cell-based, Mus musculus.
Experiment [12] concerns Jurkat. Nature of the experiment: Inhibitory activity against growth of JURKAT cells after 144h. Type of experiment: functional, cell-based. The conditions noted are these: Homo sapiens. The essentials:
(§4)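 JURKAT cells were grown in RPMI-1640 with 10% fetal calf serum, 2 mM L-glutamine and 1 mM aminoguanidine. Cells were counted electronically. IC50 is the concentration giving 50% of untreated growth, mean of at least two experiments.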

In experiment [13] the test system is Jurkat. Nature of the experiment: % of putrescine (PUT) in JURKAT cells after 144 hr at 5 uM concentration. It counts as functional, cell-based. The following applies: Homo sapiens. An outline of the steps:
as §1

The test system of experiment [14] is L1210. Briefly: % of putrescine (PUT) in L1210 cells after 48 hr at 100 uM concentration. Type of experiment: functional, cell-based. The following applies: Mus musculus.
For experiment [15], the system named is Jurkat. Nature of the experiment: % of hypusine (Hpu) in JURKAT cells after 144 hr at 2 uM concentration. It counts as functional, cell-based. The conditions noted are these: Homo sapiens. The essentials:
as §3

For experiment [16], the system named is L1210 (mouse). Briefly: % of spermidine (SPD) in control cells after 72 hr at 2 uM concentration.
In experiment [17] the test system is Jurkat. Briefly: inhibitory activity against growth of JURKAT cells after 144h. Type of experiment: functional, cell-based. The conditions noted are these: Homo sapiens. An outline of the steps:
as §4

The subject of experiment [18] is Jurkat. Briefly: competitive inhibition of [3H]SPD transport by JURKAT cells. It counts as functional, cell-based, Homo sapiens. An outline of the steps: as §2
Experiment [19] concerns L1210. Nature of the experiment: effect of compound on polyamine biosynthetic enzymes in L1210 cells using AdoMetDC assay. Type of experiment: functional, Mus musculus.
Experiment [20] deals with L1210. Briefly: % of putrescine (PUT) in L1210 cells after 48 hr at 10 uM concentration. Type of experiment: functional, cell-based. The conditions noted are these: Mus musculus.
In experiment [21] the test system is L1210 (mouse). Nature of the experiment: % of putrescine (PUT) in control cells after 72 hr at 2 uM concentration.
The test system of experiment [22] is L1210. Nature of the experiment: effect of compound on polyamine biosynthetic enzymes in L1210 cells using ODC assay. Type of experiment: functional, Mus musculus.
Experiment [23] relates to L1210. Briefly: % of spermidine (SPD) in L1210 cells after 48 hr at 10 uM concentration. Type of experiment: functional, cell-based. The conditions noted are these: Mus musculus.
Experiment [24] concerns L1210 (mouse). Briefly: % of hypusine (Hpu) in control cells after 72 hr at 2 uM concentration.
Experiment [25] deals with Jurkat. Briefly: % of spermine (SPM) in JURKAT cells after 144 hr at 2 uM concentration. The following applies: Homo sapiens. It counts as functional, cell-based. The essentials:
as §1

Experiment [26] concerns Jurkat. Nature of the experiment: % of spermidine (SPD) in JURKAT cells after 144 hr at 2 uM concentration. Type of experiment: functional, cell-based. The conditions noted are these: Homo sapiens. The essentials: as §1
Experiment [27] has as its system L1210 (mouse). Briefly: % of spermine (SPM) in control cells after 72 hr at 2 uM concentration.
The test system of experiment [28] is L1210. Briefly: % of spermine (SPM) in L1210 cells after 48 hr at 10 uM concentration. Type of experiment: functional, cell-based. The following applies: Mus musculus.
Experiment [29] deals with Jurkat. Briefly: % of putrescine (PUT) in JURKAT cells after 144 h at 2 uM concentration. Type of experiment: functional, cell-based. The following applies: Homo sapiens. An outline of the steps:
as §1

Experiment [30] concerns Jurkat. Nature of the experiment: Competitive inhibition of [3H]SPD (spermidine) transport in JURKAT cells. Type of experiment: functional, cell-based, Homo sapiens. An outline of the steps:
as §2

Take `NCCCCCNCCCCN`: the Level with Jurkat [1] was determined as 25.2%; in the experiment with Jurkat [2], 0%; with L1210 [4], 0%; with L1210 [8], 53%; in the experiment on Jurkat [10], 80.2%; in the experiment on Jurkat [13] it was 0%. Besides, the Level in the experiment on L1210 [14] came to 0%. For the same compound, the “AdoMetDC activity (% of control)” value in the experiment on Jurkat [3] worked out at 79.3%. Further, the “ODC activity (% of control)” value in the experiment on Jurkat [5] amounted to 34.7%. The Control turned out to be 57% with L1210 [6] and 19% in the experiment with L1210 [7]. The inhibitory constant (Ki) (in general, a dissociation constant, usually derived from enzyme kinetics or from competition with a known ligand) with Jurkat [9] amounted to 2.8 µM; in the experiment with L1210 [11] it was 1.4 µM. The IC50 (usually the point on the concentration scale where inhibition reaches its midpoint) in the experiment with Jurkat [12] came out at 70 µM.

With `CCNCCCNCCCNCCCNCC` [BIS(ETHYL)NORSPERMINE], the Level in the experiment on Jurkat [15] amounted to 58.9%; in the experiment on L1210 (mouse) [16] it was 3.8%; in the experiment with L1210 [20], 30%; with L1210 (mouse) [21] it was 0%; in the experiment on L1210 [23], 14%; in the experiment on L1210 (mouse) [24], 56.8%. Moreover, the Level in the experiment on Jurkat [25] was 5.5%; in the experiment on Jurkat [26] it was 9.2%; in the experiment with L1210 (mouse) [27] it was 13.4%; with L1210 [28], 31%; with Jurkat [29] it was 0%. In the experiment on Jurkat [17], the IC50 is 0.65 µM. Further, in the experiment with Jurkat [3], the “AdoMetDC activity (% of control)” value is recorded as 51.4%. Moreover, the “ODC activity (% of control)” value in the experiment with Jurkat [5] came to 16.9%. Besides, in the experiment with Jurkat [18], the inhibition constant Ki was 14.4 µM. Further, the Control stood at 42% with L1210 [19] and 10% in the experiment with L1210 [22].

On to `CCNCCCCNCCCCNCCCCNCC` [DIETHYLHOMOSPERMINE], for which the Level was determined as 73.2% with Jurkat [15]; 0% in the experiment on L1210 [20]; 0% with L1210 [23]; 13.4% in the experiment with Jurkat [25]; 0% in the experiment with Jurkat [26]; 61% in the experiment with L1210 [28]. The compound further returned a Level in the experiment on Jurkat [29] of 0%. In addition, the “AdoMetDC activity (% of control)” value in the experiment with Jurkat [3] is 61.6%. Further, in the experiment with Jurkat [5], the “ODC activity (% of control)” value is 29.8%. In addition, the Control is 41% in the experiment with L1210 [19] and 7% in the experiment with L1210 [7]. Also, the Ki came out at 8.8 µM in the experiment with Jurkat [30] and 2 µM with L1210 [11]. The compound also showed an IC50 with Jurkat [12] of 0.2 µM.

Consider `NCCCCCNCCCCCN`, for which the Level in the experiment with Jurkat [1] worked out at 38.8%; in the experiment on Jurkat [2], 1.1%; in the experiment on L1210 [4], 0%; with L1210 [8], 33%; with Jurkat [10], 86.4%; in the experiment with Jurkat [13], 0%. In addition, in the experiment with L1210 [14], the Level amounted to 0%. In the experiment on Jurkat [17], this compound returned an IC50 of 1.2 µM. Also, in the experiment on Jurkat [3], the “AdoMetDC activity (% of control)” value is given as 84.9%. Also, in the experiment on Jurkat [5], the “ODC activity (% of control)” value is 53.3%. In addition, the Ki in the experiment with Jurkat [18] came to 13.8 µM; in the experiment on L1210 [11], 14 µM. For the same compound, the figures for the Control with L1210 [19] and in the experiment on L1210 [22] were 88% and 16%, respectively.

The values are drawn from ChEMBL document CHEMBL1131125, “Effect of polyamine analogues on hypusine content in JURKAT T-cells” (J Med Chem, 1998).
